Laboratory results published in ChEMBL document CHEMBL1671866, “Genotyping as a tool for antibiotic resistance surveillance of Neisseria gonorrhoeae in New Caledonia: evidence of a novel genotype associated with reduced penicillin susceptibility” (2008).
Values after ≈ are worked out from the molar mass of the structure shown.

Assays:
Format in all cases: functional
[1] = tested on: Neisseria gonorrhoeae; assay: Antibacterial activity against Neisseria gonorrhoeae assessed as susceptible isolates by disk agar diffusion method
Outline: (§1)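 Clinical isolates were collected from sexually transmitted infections in New Caledonia over nearly 3 years. They were tested in vitro against conventional antibiotics by disk agar diffusion. Archival chromosomally mediated resistant isolates and 12 reference strains served as controls: WHO-C, -G, -L, -M, -O, -P and 07QA-01 to 07QA-06.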

[2] = tested on: Neisseria gonorrhoeae; assay: Antibacterial activity against Neisseria gonorrhoeae by disk agar diffusion method; outline: as §1
[3] = tested on: Neisseria gonorrhoeae; assay: Antibacterial activity against Neisseria gonorrhoeae assessed as intermediate-resistant isolates by disk agar diffusion method
Outline: (§2)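 Clinical N. gonorrhoeae isolates from sexually transmitted infections in New Caledonia, collected over about 3 years. Susceptibility to conventional antibiotics was tested by disk agar diffusion, and beta-lactamase production by nitrocefin discs. Archival chromosomally mediated resistant isolates and WHO reference strains (WHO-C, -G, -L, -M, -O, -P; 07QA-01 to -06) served as controls.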

[4] = tested on: Neisseria gonorrhoeae; assay: Antibacterial activity against Neisseria gonorrhoeae harboring porB1a gene by disk agar diffusion method; outline: as §2
[5] = tested on: Neisseria gonorrhoeae; assay: Antibacterial activity against Neisseria gonorrhoeae harboring wild-type GA gene by disk agar diffusion method; outline: as §2
[6] = tested on: Neisseria gonorrhoeae; assay: Antibacterial activity against Neisseria gonorrhoeae harboring porB1b and DA G101D mutant genes by disk agar diffusion method; outline: as §2
[7] = tested on: Neisseria gonorrhoeae; assay: Antibacterial activity against Neisseria gonorrhoeae harboring GS A102S mutant gene by disk agar diffusion method; outline: as §2
[8] = tested on: Neisseria gonorrhoeae; assay: Antibacterial activity against Neisseria gonorrhoeae harboring ponA L421P mutant gene by disk agar diffusion method; outline: as §2
[9] = tested on: Neisseria gonorrhoeae; assay: Antibacterial activity against Neisseria gonorrhoeae harboring wild-type ponA gene by disk agar diffusion method; outline: as §2
[10] = tested on: Neisseria gonorrhoeae; assay: Antibacterial activity against Neisseria gonorrhoeae harboring GS gene by disk agar diffusion method; outline: as §2
[11] = tested on: Neisseria gonorrhoeae; assay: Antibacterial activity against Neisseria gonorrhoeae harboring KD gene by disk agar diffusion method; outline: as §2
[12] = tested on: Neisseria gonorrhoeae; assay: Antibacterial activity against Neisseria gonorrhoeae harboring wild-type GA and wild-type penA genes by Etest method
Outline: (§3)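 Penicillin G MIC (µg/ml) by E-test gradient strip on chocolate agar plus PolyVitex, read where the inhibition zone meets the strip. Test organisms were clinical gonococcal isolates from New Caledonia, grouped by genotype. Archival chromosomally mediated resistant isolates and 12 WHO reference strains served as controls.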

[13] = tested on: Neisseria gonorrhoeae; assay: Antibacterial activity against Neisseria gonorrhoeae harboring wild-type GA and Asp-345a insertion in penA genes by Etest method; outline: as §3
[14] = tested on: Neisseria gonorrhoeae; assay: Antibacterial activity against Neisseria gonorrhoeae harboring wild-type penA and DA G101D mutant genes by Etest method; outline: as §3
[15] = tested on: Neisseria gonorrhoeae; assay: Antibacterial activity against Neisseria gonorrhoeae harboring Asp-345a insertion in penA and DA G101D mutant genes by Etest method; outline: as §3
[16] = tested on: Neisseria gonorrhoeae; assay: Antibacterial activity against Neisseria gonorrhoeae harboring wild-type penA and GS A102S mutant genes by Etest method; outline: as §3
[17] = tested on: Neisseria gonorrhoeae; assay: Antibacterial activity against Neisseria gonorrhoeae harboring wild-type penA and porB1a genes by Etest method; outline: as §3
[18] = tested on: Neisseria gonorrhoeae; assay: Antibacterial activity against Neisseria gonorrhoeae harboring Asp-345a insertion in penA and porB1a genes by Etest method; outline: as §3

**Q.** CC1(C)S[C@@H]2[C@H](NC(=O)Cc3ccccc3)C(=O)N2[C@H]1C(=O)O [PENICILLIN G] was tested. Which Activity [1] did it give?
**A.** 60.1%

**Q.** What about the MIC [2] of the same molecule?
**A.** 0.064 µg/mL (≈ 0.191 µM)

**Q.** And the Activity [3]?
**A.** 39.9%

**Q.** And the MIC [4]?
**A.** 0.031 µg/mL (≈ 0.0927 µM)

**Q.** What about the MIC [5] of the same molecule?
**A.** 0.037 µg/mL (≈ 0.111 µM)

**Q.** And the MIC [6]?
**A.** 0.016 µg/mL (≈ 0.0478 µM)

**Q.** What about the MIC [7] of the same molecule?
**A.** 0.155 µg/mL (≈ 0.464 µM)

**Q.** What about the MIC [8] of the same molecule?
**A.** 0.059 µg/mL (≈ 0.176 µM)

**Q.** What about the MIC [9] of the same molecule?
**A.** 0.067 µg/mL (≈ 0.2 µM)

**Q.** What about the MIC [10] of the same molecule?
**A.** 0.63 µg/mL (≈ 1.88 µM)

**Q.** What about the MIC [11] of the same molecule?
**A.** 1 µg/mL (≈ 2.99 µM)

**Q.** What about the MIC [12] of the same molecule?
**A.** 0.017 µg/mL (≈ 0.0508 µM)

**Q.** And the MIC [13]?
**A.** 0.081 µg/mL (≈ 0.242 µM)

**Q.** And the MIC [14]?
**A.** 0.016 µg/mL (≈ 0.0478 µM)

**Q.** What about the MIC [15] of the same molecule?
**A.** 0.133 µg/mL (≈ 0.398 µM)

**Q.** What about the MIC [16] of the same molecule?
**A.** 0.156 µg/mL (≈ 0.467 µM)

**Q.** And the MIC [17]?
**A.** 0.011 µg/mL (≈ 0.0329 µM)

**Q.** And the MIC [18]?
**A.** 0.07 µg/mL (≈ 0.209 µM)
